From ChEMBL document CHEMBL1124662, “Antiinflammatory activity of a series of substituted 2,3-dihydro-6-hydroxypyrimido[2,1-f]purine-4,8(1H,9H)-diones” (J Med Chem, 1989)

Experiments:
Rattus norvegicus [1] = experiment: Antiinflammatory activity against reverse passive Arthus reaction-synovitis in rat at dose of 50 mg/kg per orally.; type: functional; details: po
Procedure, shortened: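 Lewis rats dosed orally with drug or placebo 1 h before iv bovine serum albumin in saline, then 0.54 mg rabbit anti-BSA antibody intraarticular in one knee, saline in the other, under light anesthesia. Second oral dose at 3 h; the dose used is the total given before and after induction.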

Rattus norvegicus [2] = experiment: Prophylactic antiinflammatory activity against adjuvant arthritic rat at dose of 25 mg/kg in noninjected 2 degree paw.; type: functional
Procedure, shortened: (§1)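 Heat-killed Mycobacterium tuberculosis ground and homogenized in paraffin oil (6 mg/mL); 0.1 mL injected into left hind paw. Drug dosed 1 h before challenge, then daily for 21 consecutive days; controls received methylcellulose. Both hind paw volumes measured by plethysmograph immediately and on day 21; % inhibition of Δ paw volume.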

Rattus norvegicus [3] = experiment: Prophylactic antiinflammatory activity against adjuvant arthritic rat at dose of 25 mg/kg in noninjected 1 degree paw.; type: functional; procedure, shortened: as §1
Rattus norvegicus [4] = experiment: Prophylactic antiinflammatory activity against adjuvant arthritic rat at dose of 50 mg/kg in noninjected 2 degree paw.; type: functional; procedure, shortened: as §1
Rattus norvegicus [5] = experiment: Prophylactic antiinflammatory activity against adjuvant arthritic rat at dose of 50 mg/kg in noninjected 1 degree paw.; type: functional; procedure, shortened: as §1
Rattus norvegicus [6] = experiment: Prophylactic anti-inflammatory activity in adjuvant arthritic rat at 12.5 mg/kg in noninjected 2 degree paw; type: functional; procedure, shortened: as §1
Rattus norvegicus [7] = experiment: Prophylactic anti-inflammatory activity in adjuvant arthritic rat at 12.5 mg/kg in noninjected 1 degree paw; type: functional; procedure, shortened: as §1
Rattus norvegicus [8] = experiment: Prophylactic anti-inflammatory activity in adjuvant arthritic rat at 6.25 mg/kg in noninjected 2 degree paw; type: functional; procedure, shortened: as §1
Rattus norvegicus [9] = experiment: Prophylactic anti-inflammatory activity in adjuvant arthritic rat at 6.25 mg/kg in noninjected 1 degree paw; type: functional; procedure, shortened: as §1
[10] = Therapeutic oral administration in adjuvant arthritic rat model at 25 mg/kg in noninjected 2 degree paw; type: ADME, organism-based; parameters: dose 25 mg/kg, route oral
Procedure, shortened: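 Adjuvant arthritis (heat-killed M. tuberculosis in paraffin oil, 6 mg/mL, 0.1 mL into left hind paw) left to develop 7 days before first oral dose; treatment continued 35 days. Controls given methylcellulose; hind paw volumes measured by plethysmograph as Δ paw volume; % inhibition.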

Rattus norvegicus [11] = experiment: Prophylactic oral administration in adjuvant arthritic rat model at 25 mg/kg in noninjected 2 degree paw; type: functional; procedure, shortened: as §1
Rattus norvegicus [12] = experiment: Prophylactic anti-inflammatory activity in adjuvant arthritic rat at 25 mg/kg in noninjected 1 degree paw; type: functional; procedure, shortened: as §1

Row | Compound | inhibition in vivo at 50 mg/kg (Rattus norvegicus [1]) | inhibition in vivo at 25 mg/kg (Rattus norvegicus [2]) | inhibition in vivo at 25 mg/kg (Rattus norvegicus [3]) | inhibition in vivo at 50 mg/kg (Rattus norvegicus [4]) | inhibition in vivo at 50 mg/kg (Rattus norvegicus [5]) | inhibition in vivo at 12.5 mg/kg (Rattus norvegicus [6]) | inhibition in vivo at 12.5 mg/kg (Rattus norvegicus [7]) | inhibition in vivo at 6.25 mg/kg (Rattus norvegicus [8]) | inhibition in vivo at 6.25 mg/kg (Rattus norvegicus [9]) | ED50 [10] | ED50 (Rattus norvegicus [11]) | inhibition in vivo at 25 mg/kg (Rattus norvegicus [12])
1 | CCCc1c(O)n(Cc2ccc(F)cc2)c2nc3c(n2c1=O)C(=O)N(C)CN3C | 0% | 56% | 0% |  |  |  |  |  |  |  |  | 
2 | CN1CN(C)c2nc3n(Cc4ccccc4)c(O)c(Sc4ccccc4)c(=O)n3c2C1=O |  |  |  | 23% | 15% |  |  |  |  |  |  | 
3 | Cc1c(O)n(Cc2ccccc2)c2nc3c(n2c1=O)C(=O)N(C)CN3C | 0% | 22% | 0% | 69% | 46% | 36% | 0% |  |  |  |  | 
4 | C/C=C/Cc1c(O)n(Cc2ccccc2)c2nc3c(n2c1=O)C(=O)N(C)CN3C | 0% | 40% | 24% | 71% | 44% |  | 20% |  |  |  |  | 
5 | C/C(=C/Cc1c(O)n(Cc2ccccc2)c2nc3c(n2c1=O)C(=O)N(C)CN3C)C(F)(F)F | 25% | 74% | 45% |  |  | 64% | 47% | 60% | 33% | 4 mg/kg | 8.8 mg/kg | 
6 | CCCc1c(O)n(Cc2ccccc2)c2nc3c(n2c1=O)C(=O)N(C)CN3C | 45% | 65% | 24% | 70% | 38% | 38% | 16% |  |  |  |  | 
7 | CC(C)=CCc1c(O)n(Cc2ccc(F)cc2)c2nc3c(n2c1=O)C(=O)N(C)CN3C | 18% | 49% |  |  |  |  |  |  |  | 7.6 mg/kg |  | 24%
8 | CN1CN(C)c2nc3n(Cc4ccccc4)c(O)c(CCO)c(=O)n3c2C1=O | 8% |  |  |  |  |  |  |  |  |  |  | 
9 | CCCc1c(O)n(Cc2cccs2)c2nc3c(n2c1=O)C(=O)N(C)CN3C |  | 51% | 20% |  |  | 13% | 20% |  |  |  |  | 
10 | CSc1c(O)n(Cc2ccccc2)c2nc3c(n2c1=O)C(=O)N(C)CN3C | 10% |  |  | 61% | 33% |  |  |  |  |  |  | 
11 | CN(C)/C=c1\c(=O)n(Cc2ccccc2)c2nc3c(n2c1=O)C(=O)N(C)CN3C | 27% |  |  |  |  |  |  |  |  |  |  | 
12 | CN1CN(C)c2nc3n(Cc4ccccc4)c(O)c(Cc4ccccc4)c(=O)n3c2C1=O | 5% | 49% | 34% | 63% | 46% |  |  |  |  |  |  | 
